# Sampled rows, rich in hits. Any-hit rate of the full collection: about 8.8%.
# S1P1 ag pot: S1P1 agonists and agonism potentiators, primary screen, cell-based, primary and confirmation screens, CRE-bla reporter; AID 449, 2006; activation, % at 9.5 µM; Sphingosine 1-phosphate receptor 1 (Homo sapiens), P21453; S1P1 CRE-bla cells, forskolin, beta-lactamase FRET, potentiator mode; S1P1 agonist co-added at EC20, 2 nM; 100% = saturating reference agonist, 0% = basal; 56,000 compounds, 0.57% hits;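 active = activation above a cutoff set at the mean activation of all tested compounds plus 3 SD, cut at about 54% in these data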;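 also: forskolin at 4 µM as EC80 and the EC20 agonist is SEW2871; 100% = SEW2871 at its EC100 plus forskolin at EC80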
# RORA act: activators of orphan receptor RORA, primary screen, cell-based, luminescence; Nuclear receptor ROR-alpha (Homo sapiens), P35398; CHO-K1 Gal4-RORA LBD luciferase reporter; percent increase over mock-subtracted basal signal; activation, % at 10 µM; 65,000 compounds, 1.5% hits; AID 560, 2006;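 active = activation above the mean of all tested compounds plus 3 SD, cut at about 49% in these data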;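 also: 0% = DMSO-treated RORA cells and 100% = added signal equal to DMSO minus mock-transfected cells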
# M1 agonist: M1 muscarinic receptor agonists, primary screen, CHO-M1 cells, Fluo-4 calcium, agonist mode. Muscarinic acetylcholine receptor M1. Fluo-4 calcium fluorescence; stronger effect = higher value. B-score at 10 µM. 64,000 compounds, 3% hits. AID 626, 2007;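 active = fluorescence rise, raw or as B-score row- and column-corrected plate score, outside the 99.7% band of its plate's samples, either direction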
# M1 antag: antagonists of rat M1 muscarinic receptor. 64,000 compounds, 3.4% hits. B-score at 10 µM. CHO-M1 cells, Fluo-4 calcium, ACh EC80 antagonist mode; stronger effect = lower value. Muscarinic acetylcholine receptor M1 (Rattus norvegicus), P08482. AID 628, 2007;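 active = calcium fluorescence response, raw or row-and-column corrected B-score, differing from the plate sample mean either way at a set confidence level, mostly lower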
# Target sequence (P08482 whole entry, looked up): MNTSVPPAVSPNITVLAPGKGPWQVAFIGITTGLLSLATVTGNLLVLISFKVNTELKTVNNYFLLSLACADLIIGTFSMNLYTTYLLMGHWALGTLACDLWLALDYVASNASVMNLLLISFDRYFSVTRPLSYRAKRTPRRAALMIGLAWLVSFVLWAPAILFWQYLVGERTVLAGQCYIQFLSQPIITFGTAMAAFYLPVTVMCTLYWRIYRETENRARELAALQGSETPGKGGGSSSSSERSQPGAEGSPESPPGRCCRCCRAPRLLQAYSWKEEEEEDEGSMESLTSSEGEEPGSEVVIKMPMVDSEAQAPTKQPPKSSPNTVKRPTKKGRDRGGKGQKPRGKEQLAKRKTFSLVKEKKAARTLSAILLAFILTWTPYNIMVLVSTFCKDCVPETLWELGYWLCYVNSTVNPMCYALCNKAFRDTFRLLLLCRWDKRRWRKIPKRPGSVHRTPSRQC
# S1P3 ag: human S1P3 receptor agonists, primary screen, cell-based, primary and confirmation, NFAT-BLA reporter; S1P3 NFAT-BLA reporter cells, agonism, FRET ratio; relative to 1 µM S1P, basal subtracted; activation, % at 4.5 µM; 60,000 compounds, 0.1% hits; Sphingosine 1-phosphate receptor 3 (Homo sapiens), Q99500;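 active = activation above the screen-wide mean plus 3 SD, cut at about 4.5% in these data, passing the limit was not always enough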
#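 material = human S1P3 NFAT-BLA reporter CHO cells | schedule = 4 h compound at 37 °C, 2 h substrate at RT | measured by = fluorescent BLA substrate, ex 405 nm, em 460/535 nm ratio | controls = 1 µM S1P reference | replication = primary once, confirmation triplicate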
# SF-1 act: activators of human SF-1, primary screen, cell-based, CHO-K1, Gal4-SF-1 LBD, luciferase luminescence | Steroidogenic factor 1 (Homo sapiens), Q13285 | CHO-K1 Gal4-SF-1 LBD luciferase reporter; % increase over DMSO SF-1-specific signal | activation, % at 10 µM | 65,000 compounds, 1.9% hits | AID 522, 2006;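 active = activation above the mean activation of all tested compounds plus 3 SD, cut at about 50% in these data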
#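 Assay system: CHO-K1 cells co-transfected with Gal4 DBD–human SF-1 LBD, 5xGal4 luciferase reporter; doses: 10 µM only; incubation: 20 h compound exposure at 37 °C after 1 h cell settling; signal: luciferase light emission; evaluation: percent activation versus DMSO; repeats: one test per compound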
# An asterisk follows results filed as active; . = no result shown.
SMILES,S1P1 ag pot,RORA act,M1 agonist,M1 antag,S1P3 ag,SF-1 act
Clc1ccc(Cc2nn3c(Cn4nnc5ccccc54)nnc3s2)cc1,-14,-3,-1,-0.0037,-1,-4
COc1cccc(-c2nc(CS(=O)CC(=O)NCc3ccccc3Cl)c(C)o2)c1 (stereo not given),9,1,0.3,1.3,0,-11
CCCCOc1ccc(C(=O)NCc2ccccn2)cc1,10,14,-0.29,-0.16,0,20
Cc1ccc(NC(=O)CC2Nc3ccccc3NC2=O)cc1Cl (stereo not given),-82,-1,-1.1,-0.018,5.9*,0
CCOc1cc(C)c(C(C)C)cc1S(=O)(=O)NCc1ccccn1,0,-4,-0.62,0.46,-2,-8
COc1ccc(C(=O)Nc2ccc(Cl)c(Cl)c2)c(OC)n1,-17,52*,0.062,-0.7,0,28
COc1ccc(-c2noc(CCCC(=O)O)n2)cc1,0,-68,-0.53,-0.26,-1,-57
c1ccc(OCCSc2nnnn2-c2ccccc2)cc1,-7,35,-0.44,-0.37,0,63*
O=S(=O)(NCCC1=CCCCC1)c1cccc(S(=O)(=O)N2CCOCC2)c1,10,-10,-0.65,-0.33,-1,-6
COc1ccc(S(=O)(=O)Cc2ccc(C(=O)N3CCN(c4ccccn4)CC3)o2)cc1,-23,-5,-0.14,-0.53,0,1
CCCC(=O)c1ccc(N2CCN(C(=O)c3ccc(Br)cc3)CC2)c(F)c1,1,-11,0.038,0.6,-1,17
O=C(CC1(O)C(=O)Nc2ccccc21)c1cccnc1 (stereo not given),-6,-16,-0.011,0.43,0,21
O=C1NCCCC1C(=O)N1CCN(C(c2ccccc2)c2ccccc2)CC1 (stereo not given),10,-1,0.9,-0.25,-1,-14
COc1ccc(NC(=O)Nc2ccccc2C(=O)N2CCCC2)cc1,-26,8,.,.,0,2
COc1cccc(CNc2ccc3c(c2)ncn3C(C)C)c1OC,10,27,-2.4,-0.0093,-2,55*
O=C(Nc1nc2c(s1)CCCC2)c1ccc2ncsc2c1,-18,50*,0.0089,0.076,0,38
O=C(O)c1ccccc1-c1ccccc1C(=O)NCc1ccco1,.,-13,-0.0026,-0.15,0,-4
CC(Sc1ccccn1)C(=O)Nc1ccccc1 (stereo not given),.,34,0.84,0.31,-1,57*
CCOC(=O)c1c(C)n(C)c2ccc(OCC(N)=O)cc12,-10,-7,2,0.87,0,4
COc1ccc2ncn(-c3ccccc3)c2c1,68*,-30,-0.0042,-0.036,-2,-5
CCOC(=O)c1[nH]c2ccc(OC)cc2c1N=CN(C)C,-21,-2,-0.38,-0.67,0,16
O=S1(=O)Nc2c(ccc3cccnc23)-c2ccccc21,118*,-74,0.52,-0.65,-1,-91
CCC(C(=O)O)n1nnc(-c2ccc(-c3ccc(OC)cc3)cc2)n1 (stereo not given),-7,23,1.1,-0.58,0,-1
CCCCC1CCC(c2nc(-c3cccnc3)no2)CC1 (stereo not given),.,-2,0.38,1.4,0,18
COC(=O)C1CCN(C(=O)COc2cc3sc(C)nc3c3sccc23)CC1,-2,-10,-0.36,-0.0093,-1,-10
SMILES,S1P1 ag pot,RORA act,M1 agonist,M1 antag,S1P3 ag,SF-1 act
Cc1c(C(=O)N2CCOCC2)[nH]c2c1C(=O)CC(c1ccccc1Cl)C2 (stereo not given),-18,45,-0.76,0.41,-2,67*
O=S(=O)(NCc1cn2ccsc2n1)c1ccc(Oc2ccccc2)cc1,84*,-22,4.8,-0.79,0,-52
CC1=CCC2C(=O)N(c3ccc(C)c(Br)c3)C(=O)C2C1 (stereo not given),-2,12,-0.018,-0.43,-1,5
CCCC(c1nnnn1Cc1ccc(OC)cc1)N1CCN(c2ccccc2OC)CC1 (stereo not given),19,1,1.8,-0.78,0,-12
Cn1c(=O)n(Cc2ccccc2)c(=O)c2c1nc1n2CCCN1Cc1ccccc1,-4,4,0.44,2.9*,-1,10
c1c2c(cc3sc(N4CCOCC4)nc13)OCO2,-43,34,-0.76,-0.41,0,58*
CCCCOC(=O)Nc1nc2ccc(OC)cc2s1,12,52*,-0.36,0.23,0,23
O=c1[nH]c(NCc2ccco2)nnc1Cc1ccccc1Cl,.,9,-1.1,0.75,.,16
CCOc1ccc2cc(C#N)c(SCC(=O)N3CCOCC3)nc2c1,15,56*,0.11,0.2,-1,21
O=C(CC1Nc2ccccc2NC1=O)c1ccccc1 (stereo not given),-12,56*,3.9*,-0.76,-2,31
CCCCc1ccc(-c2nc(-c3ccncc3)no2)cc1,.,59*,-2,-0.28,.,48
CSc1ccc(-c2nc(CSCC(=O)N3CCOCC3)c(C)o2)cc1,17,-2,-2.6,0.32,0,8
CCCc1cc(=O)oc2cc3oc(C)c(C)c3cc12,-28,-10,0.44,-0.38,0,-2
CN(c1ccccc1)C(c1ccc(F)cc1)c1nnnn1C1CCCC1 (stereo not given),-9,-12,0.23,0.84,-1,-4
Cc1cc(C)n(-c2ccc(C(=O)NC3=NCCS3)cc2)n1,10,51*,-0.46,-1,-1,33
Cc1nc2cc(NC(=O)NCCC3=CCCCC3)ccc2o1,17,73*,0.25,0.0049,-2,46
CCOc1nc(C)ccc1-c1noc(-c2ccncc2)n1,56*,14,0.83,0.35,1,36
Clc1ccc(-n2nnnc2Sc2ncnc3sccc23)cc1,82*,-29,-0.67,-0.82,1,-8
CCC(C)(C)NC(=O)CN(C(=O)CNS(=O)(=O)c1ccc(C)cc1)c1ccc2c(c1)OCCO2,9,-7,2.6,1.4,4,16
O=C(c1ccccc1)N1CCCOC1c1ccccc1 (stereo not given),12,-18,0.17,0.32,0,-2
CC1=C(C(=O)OCc2ccc3c(c2)OCO3)C(c2ccc(F)cc2)NC(=O)N1 (stereo not given),94*,-19,-0.53,-0.35,-1,-17
O=C(Nc1cccc2nsnc12)c1ccc(F)cc1,6,-5,1.5,-0.012,0,5
O=C(Nc1nc2ccc(Cl)cc2s1)c1ccc(Br)o1,.,54*,-0.3,0.26,0,48
CCCn1c(=O)c2ccccc2n2c(SCc3nc4ccccc4s3)nnc12,-6,42,1.8,0.12,0,70*
